# Bioassay records deposited in PubChem by several laboratories.
# An excerpt weighted towards active compounds, which were near 3.1% of everything screened.
# PREPL inhibitor = PREPL enzyme inhibitors, primary screen, biochemical, fluorescence polarization | Prolyl endopeptidase-like (Homo sapiens), Q4J6C6 | recombinant PREPL, fluorescence polarization activity-based probe | inhibition, % at 5.96 µM | 320,000 compounds, 0.68% hits | AID 2751, 2010; in the data active means inhibition above about 43%;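 further: 0% = enzyme with DMSO and 100% = wells lacking enzyme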
# MEKK3 PB1 HTS = modulators of MEKK3-MEK5 PB1 binding, primary screen, biochemical, wildtype MEKK3, multiplex bead flow cytometry, Alexa488-MEK5. Mitogen-activated protein kinase kinase kinase 3 (Homo sapiens), Q99759. AID 1529, 2009. 290,000 compounds, 1.4% hits. bead-based flow cytometry, Alexa488-MEK5 binding to MEKK3; actives lie on both sides; 0 = blocked by unlabeled MEK5, 100 = vehicle. binding response (% of control), % at 10 µM;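 active means binding response more than 3 SD above or below the average of its plate-row segment, actives on both sides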;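 further: Alexa488 bead fluorescence after subtracting the streptavidin-only scavenger bead signal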
# UBC13 polyUb = UBC13 polyubiquitin chain formation inhibitors, primary screen, biochemical, TR-FRET, uHTS. 330,000 compounds, 0.47% hits. AID 485273, 2010. Ubiquitin-conjugating enzyme E2 N (Homo sapiens), P61088. inhibition, % at 20 µM; in the data active means inhibition above about 45%, passing the limit was not always enough
# Target sequence (P61088 whole entry, looked up): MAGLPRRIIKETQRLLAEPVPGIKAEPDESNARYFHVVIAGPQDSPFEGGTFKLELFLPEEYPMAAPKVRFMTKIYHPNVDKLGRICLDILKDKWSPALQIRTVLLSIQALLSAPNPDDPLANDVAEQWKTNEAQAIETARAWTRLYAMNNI
# MEKK2 WT-MEK5 = modulators of MEK5 binding to wildtype MEKK2, primary screen, biochemical, multiplex bead flow cytometry, Alexa488-MEK5; AID 1531, 2009; Mitogen-activated protein kinase kinase kinase 2 (Homo sapiens), Q9Y2U5; binding response (% of control), % at 10 µM; Alexa488-MEK5 binding to MEKK2 WT; actives lie on both sides; 290,000 compounds, 1.1% hits; in the data active means binding response below about 67% or above about 130%
# MEKK2 mut-MEK5 = MEK5 binding signal on mutant MEKK2 PB1, primary screen, biochemical, multiplex bead flow cytometry, Alexa488-MEK5. Alexa488-MEK5 binding to MEKK2 mutant. percent response, % at 10 µM. AID 1530, 2009. 290,000 compounds, 0.35% hits; in the data active means percent response above about 24%, passing the limit was not always enough
# Apaf-1 inh = inhibitors of human Apaf-1 apoptosome, primary screen, biochemical, DEVD-Rh110 fluorescence, uHTS; Apoptotic protease-activating factor 1 (Homo sapiens), O14727; reconstituted apoptosome caspase-3 activity; inhibition, % at 20 µM; 330,000 compounds, 0.71% hits; AID 489030, 2010; active means inhibition of at least 40% at 20 µM;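 further: plate controls were DMSO wells for no effect and DEVD-CHO caspase inhibitor wells for full effect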
#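 Material: biochemical Apaf-1 apoptosome reconstitution. Medium: Hepes buffer, pH 7.5. Also added: cytochrome c activation, bis-DEVD rhodamine 110 substrate. Timing: 30 min compound preincubation, 50 min activation, room temperature. Measured by: rhodamine 110 fluorescence at Ex 480/Em 540 nm.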
# The depositor's hits bear a star; . = no result shown; [ ] = dose if it differs, or a comment.
SMILES,PREPL inhibitor,MEKK3 PB1 HTS,UBC13 polyUb,MEKK2 WT-MEK5,MEKK2 mut-MEK5,Apaf-1 inh
Cc1cc(-c2csc(N)n2)c(C)n1CCC(C)C,41,101,-25,59*,-2,37
CCN(CC)CCCNC(=O)C1CCN(c2ncnc3c2sc2cccc(F)c23)CC1,16,116,25,132,24,8
COc1ccccc1C(=O)NCCC(=O)NCCC12CC3CC(CC(C3)C1)C2,8,106,-2,102,2,23
CCOCCCNc1nc2c(C)cccn2c(=O)c1/C=C1\SC(=S)N(C(C)CC)C1=O (centres undefined),-21,28*[inhibitor],-58,.,127*,-6
OC(CNCCc1ccc(C(F)(F)F)cc1)COc1cccc2ccccc12 (centres undefined),-32,106,32,156*,7,8
Cc1ccc(NC(=O)c2nc[nH]c2C(=O)N[C@H](C)c2ccccc2)cc1,0,.,-6,.,.,22
Cc1cc(=O)oc2cc(OC(C)C(=O)Nc3ccc(N4CCCCC4)cc3)ccc12 (centres undefined),-4,98,-12,-1.0*,5,15
CC(Sc1ccc([N+](=O)[O-])cn1)C(=O)Nc1nccs1 (centres undefined),4,103,-4,157*,17,-1
CC(C)N1CCc2c(sc(NC(=S)NC(=O)c3ccccc3)c2C#N)C1,62*,89,-35,87,0,24
CCOC(=O)C1CCCN(C(=O)c2cc(S(=O)(=O)N3CCCCCC3)ccc2OC)C1 (centres undefined),1,.,36,.,.,49*
CCCCNC(=O)c1ccccc1SCc1c(C)noc1C,0,105,4,108,7,5
CCOC(=O)c1[nH]c2ccc(Br)cc2c1NC(=O)CCN1CCCC(C)C1 (centres undefined),-10,98,-4,97,-4,97*
CN(C)c1ccc(/C=C2\CCC/C(=C\c3ccccc3)C2=O)cc1,1,121,.,15*,21,.
CCOC(=O)c1c(C)[nH]c(C)c1S(=O)(=O)NC(C)Cc1ccco1 (centres undefined),-2,104,-2,105,2,-7
COc1ccc2nc(/C(C#N)=C\c3ccc(C(=O)O)cc3)[nH]c2c1,-2,81,-6,7.0*,44,2
Cc1cccc(N2CCN(C(=O)COc3cc(=O)n(C)c4ccccc34)CC2)c1C,15,103,9,100,-2,26
Cc1ccc(S(=O)(=O)N2CCCNCC2)cc1,20,104,0,101,2,0
COCCn1c(-c2ccc(Br)cc2)nc2oc3cc(OC)ccc3c(=O)c2c1=O,-8,104,-1,99,1,-15
Cc1c(N=Cc2cc3c(cc2[N+](=O)[O-])OCO3)cccc1[N+](=O)[O-],18,.,-28,.,.,44*
COc1ccc(NC(=O)C2CC(=O)N=C(N)S2)cc1 (centres undefined),3,98,-8,-11*,2,-6
c1ccc2c(c1)nc(Nc1ccc(N3CCCCC3)cc1)c1nncn12,34,99,9,-4.0*,2,1
C=CCc1ccccc1OCC(O)CN1CCN(C(=O)OCC)CC1 (centres undefined),8,98,1,97,2,1
COc1ccc(NC(=O)CCl)cn1,3,102,-12,100,1,67*
Cc1cc(OCC(=O)OCC(=O)c2ccc[nH]2)ccc1Cl,.,.,-2,.,.,17
Cc1cccc(C)c1Nc1ncnc2ccccc12,-5,99,1,103,0,2
SMILES,PREPL inhibitor,MEKK3 PB1 HTS,UBC13 polyUb,MEKK2 WT-MEK5,MEKK2 mut-MEK5,Apaf-1 inh
CSc1ccc(/C=C(\NC(=O)c2ccco2)C(=O)N2CCCCC2)cc1,.,98,-12,94,-5,11
CN(C)c1ccc(/C=C/C(=O)c2cc(Cl)ccc2O)cc1,38,90,.,-1.0*,-10,.
CCN(CC)CCNC(=O)c1ccc(NC(=O)c2cccc(S(=O)(=O)N3CCc4ccccc43)c2)cc1,.,.,15,.,.,39
COc1cc2c(cc1OC)C(c1ccccc1[N+](=O)[O-])N(C(C)=O)CC2 (centres undefined),2,100,-11,101,3,-3
C=CCn1c(SCC(=O)Nc2cc3oc4ccccc4c3cc2OC)nnc1-c1cnccn1,12,110,6,140*,11,3
Cc1ccnc2c1ccc1c(C)ccnc12,37,.,2,.,.,44*
Cc1ccc(N/N=C2\CC(=O)c3ccccc32)cc1Cl,14,99,-60,95,-1,76*
COc1cc(NC(=O)Cc2ccccc2)cc(OC)c1,3,95,7,99,-4,10
COc1cc(NC(=O)C2CCN(S(=O)(=O)c3ccc4[nH]c(=O)oc4c3)CC2)cc(OC)c1,-2,106,-10,105,10,17
Cc1cccc2cc(C(c3nnnn3CC3CCCO3)N3CCc4ccccc4C3)c(=O)[nH]c12 (centres undefined),3,.,-10,.,.,79*
CCOc1ccc(CN(C)CC(O)COC(c2ccc(OC)cc2)c2ccc(OC)cc2)cc1 (centres undefined),19,112,15,180*,35*,24
Cc1ccc2c(c1)c1c(n2CC(O)Cn2nc(C)c(Br)c2C)CCCC1 (centres undefined),6,95,-6,91,-6,28
Cc1ccc(NC(=O)CN2C(=O)CC(C)S(=O)(=O)c3ccccc32)cc1 (centres undefined),-4,100,-2,99,0,5
COc1cc2ccccc2cc1C(=O)N(CCN(C)C)c1nc2c(OC)ccc(OC)c2s1,36,104,29,147*,24*,30
COc1ccc(CCNC(=O)CSc2nnc(-c3ccco3)c(-c3ccco3)n2)cc1OC,11,99,-31,94,-5,43*
CCOc1ccc(NC(=O)CCN2C(=O)c3ccccc3C2=O)cc1,-14,102,1,106,8,1
CC(=O)[C@@H]1[C@@H]2C(=O)N(c3ccc(F)c(Cl)c3)C(=O)[C@@H]2C2c3ccccc3C=CN21 (some centres undefined),-1,100,-18,94,-7,72*
O=C(NNC(=O)c1cccs1)c1ccc2ccccc2c1,5,94,-4,92,-10,6
